Converted amounts (≈) assume the structure as drawn.

Data set [1] has as its system Mycobacterium tuberculosis. Nature of the data set: Antimycobacterial activity against Mycobacterium tuberculosis H37Rv after 7 days by resazurin microtitre plate assay. It counts as functional. As to conditions: 168 h. The method, boiled down: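 REMA in Middlebrook 7H9 with OADC. Three-week culture vortexed with glass beads, adjusted to 1.0 McFarland (about 3×10⁸ bacteria/mL) and diluted 20-fold. Final concentrations 1.6–200 via 2-fold dilutions; growth control plus 1% ([…] diluted) control. 7 days at 35 °C, then 0.01% resazurin for 18 h; fluorescence ex 520/em 590 nm. MIC taken where fluorescence plateaued or matched the 1% control (t-test).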

The test system of data set [2] is Mycobacterium tuberculosis. Put plainly: Antitubercular activity against Mycobacterium tuberculosis H37Rv infected in C57BL/6 mouse assessed as lung mass index at 20 mg/kg, po administered via gavage over 42 days (excluding weekends) (reference value: 2.28 +/- 0.1). It counts as functional.
Data set [3] deals with Mycobacterium tuberculosis. Nature of the data set: Antitubercular activity against Mycobacterium tuberculosis H37Rv infected in C57BL/6 mouse assessed as colony forming units per lung mass unit at 20 mg/kg, po administered via gavage over 42 days (excluding weekends) (reference value: 169.1 +/- 11.83 x 10^3). The class given is functional.
The test system of data set [4] is Mycobacterium tuberculosis. Nature of the data set: Antitubercular activity against Mycobacterium tuberculosis H37Rv infected in C57BL/6 mouse assessed as tubercular foci index at 20 mg/kg, po administered via gavage over 42 days (excluding weekends) (reference value: 23.6 +/- 0.09). It counts as functional.
Data set [5] relates to Staphylococcus aureus. Nature of the data set: Antibacterial activity against Staphylococcus aureus assessed as diameter of inhibition zone after 18 hrs by Kirby-Bauer disk diffusion test. It counts as functional.
For data set [6], the system named is Enterococcus faecium. Put plainly: Antibacterial activity against Enterococcus faecium assessed as diameter of inhibition zone after 18 hrs by Kirby-Bauer disk diffusion test. It counts as functional.
Data set [7] concerns Klebsiella aerogenes. Put plainly: Antibacterial activity against Enterobacter aerogenes assessed as diameter of inhibition zone measured after 18 hrs by Kirby-Bauer disk diffusion test. The class given is functional.
The test system of data set [8] is Klebsiella pneumoniae. Put plainly: Antibacterial activity against Klebsiella pneumoniae assessed as diameter of inhibition zone measured after 18 hrs by Kirby-Bauer disk diffusion test. The class given is functional.
In data set [9] the test system is Acinetobacter baumannii. Nature of the data set: Antibacterial activity against Acinetobacter baumannii assessed as diameter of inhibition zone measured after 18 hrs by Kirby-Bauer disk diffusion test. The class given is functional.
For data set [10], the system named is Mus musculus. Put plainly: Toxicity in C57BL6 mouse assessed as lung mass quotient at 700 to 1100 mg/kg, po measured after 14 days relative to total body weight. The conditions noted are these: in vivo, 336 h. The class given is organism-based. The method, boiled down: (§1)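 Male C57BL6 mice (19.0–22.0 g), quarantined 14 days, 6 per dose group. Single oral gavage of Tween-80 suspension in water at 700–1100 mg/kg in 100 mg/kg steps; controls (7 mice) received 0.01% Tween-80. Lethality, time to death and clinical signs recorded daily for 14 days, then cervical dislocation and necropsy; heart, lung, liver, spleen and left kidney weights expressed relative to body weight. LD50 calculated by formula from dead/total counts.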

Data set [11] deals with Mus musculus. Put plainly: Toxicity in C57BL6 mouse assessed as spleen mass quotient at 700 to 1100 mg/kg, po measured after 14 days relative to total body weight. As to conditions: in vivo, 336 h. The class given is organism-based. The method, boiled down:
as §1

The test system of data set [12] is Mus musculus. Nature of the data set: Toxicity in C57BL6 mouse assessed as lethality at 1100 mg/kg, po measured daily over 14 days of treatment. It counts as organism-based. The conditions noted are these: in vivo, 336 h. The procedure, abridged: as §1
The test system of data set [13] is Mus musculus. Nature of the data set: Toxicity in C57BL6 mouse assessed as body mass at 700 to 1100 mg/kg, po measured after 14 days (reference value: 22.9 +/- 0.32 g). The conditions noted are these: in vivo, 336 h. The class given is organism-based. The method, boiled down:
as §1

The test system of data set [14] is Mus musculus. Put plainly: Toxicity in C57BL6 mouse assessed as liver mass quotient at 700 to 1100 mg/kg, po measured after 14 days relative to total body weight. It counts as organism-based. As to conditions: in vivo, 336 h. The procedure, abridged:
as §1

The test system of data set [15] is Pseudomonas aeruginosa. Put plainly: Antibacterial activity against Pseudomonas aeruginosa assessed as diameter of inhibition zone measured after 18 hrs by Kirby-Bauer disk diffusion test. It counts as functional.
Data set [16] deals with Mus musculus. Put plainly: Toxicity in C57BL6 mouse assessed as heart mass quotient at 700 to 1100 mg/kg, po measured after 14 days relative to total body weight. The conditions noted are these: in vivo, 336 h. The class given is organism-based. The procedure, abridged: as §1
Data set [17] has as its system Mus musculus. Put plainly: Toxicity in C57BL6 mouse assessed as brain mass quotient at 700 to 1100 mg/kg, po measured after 14 days relative to total body weight. It counts as organism-based. As to conditions: in vivo, 336 h.
Data set [18] concerns Mus musculus. Nature of the data set: Toxicity in C57BL6 mouse assessed as lethality at 700 mg/kg, po measured daily over 14 days of treatment. It counts as organism-based. The conditions noted are these: in vivo, 336 h. The method, boiled down: as §1
Data set [19] is described as follows: (§2) Toxicity in po dosed C57BL6 mouse assessed as lethality measured daily over 14 days of treatment. The class given is organism-based. The conditions noted are these: C57BL6, mouse, in vivo. The method, boiled down: as §1
Data set [20] concerns Mus musculus. Described as §2. As to conditions: mouse, in vivo, 336 h. It counts as organism-based. The method, boiled down: as §1
The test system of data set [21] is Mus musculus. Nature of the data set: Toxicity in C57BL6 mouse assessed as left kidney mass quotient at 700 to 1100 mg/kg, po measured after 14 days relative to total body weight. It counts as organism-based. As to conditions: in vivo, 336 h. The method, boiled down:
as §1

`Cc1cnc(-c2cccnc2)n1CCC1CCN(C(=O)c2ccc([N+](=O)[O-])o2)CC1`: the MIC in [1] turned out to be 100 µg/mL (≈ 244 µM).
For `Cc1cnc(-c2ccccc2)n1CC1CCN(C(=O)c2ccc([N+](=O)[O-])o2)C1` (configuration not stated), the MIC in data set [1] stood at 6.2 µg/mL (≈ 16.3 µM).
`COCCn1c(C)cnc1CC1CCN(C(=O)c2ccc([N+](=O)[O-])o2)CC1`: the MIC in [1] is above 100 µg/mL.
For `CC[C@@H](CO)NCCN[C@@H](CC)CO` [ETHAMBUTOL], the Activity_index was 1.61 in data set [2] and 2.65 in [4]. In addition, the Activity in data set [3] was found to be 85.32 ×10³ CFU.
For the molecule `O=C(O)c1cn(C2CC2)c2cc(N3CCNCC3)c(F)cc2c1=O` [CIPROFLOXACIN], the “diameter of the inhibition zone (DIZ)” value is on record as 27 mm in data set [5]; 25 mm in data set [6]; 26 mm in [7]; 26 mm in [8]; 31 mm in [9].
As to `Cc1cnc(CCNC(=O)c2ccc([N+](=O)[O-])o2)n1C1CCC1`, the MIC in data set [1] stood at 6.2 µg/mL (≈ 19.5 µM).
Still for that read-out and setting: to `Cc1cnc(CC2CCN(C(=O)c3ccc([N+](=O)[O-])o3)C2)n1CC1CC1` (configuration not stated) belongs 6.2 µg/mL (≈ 17.3 µM).
In data set [1], `Cc1cnc(CCNC(=O)c2ccc([N+](=O)[O-])o2)n1C1CCCCCCC1` returned an MIC of 25 µg/mL (≈ 66.8 µM).
For the molecule `Cc1cnc(C)n1C1CCN(C(=O)c2ccc([N+](=O)[O-])o2)C1` (configuration not stated), the MIC in [1] is 3.1 µg/mL (≈ 10.2 µM).
Consider `Cc1cnc(C)n1C1CCN(C(=O)c2ccc([N+](=O)[O-])o2)CC1`, for which the MIC in [1] was above 100 µg/mL.
On to `Cc1cnc(C2CCCO2)n1CC1CCN(C(=O)c2ccc([N+](=O)[O-])o2)CC1` (configuration not stated), for which the MIC in data set [1] came out at 50 µg/mL (≈ 129 µM).
In the case of `CCCn1c(C)cnc1C1CN(C(=O)c2ccc([N+](=O)[O-])o2)C1`, the “fold change (FC)” value in data set [10] stood at 0.48; in [11] it was 0.23; in data set [14], 4.49; in data set [16], 0.34; in data set [17] it was 1.11; in data set [21], 0.39. Further, the Activity entry is listed as “Toxic” in data set [12], 22.32 g in data set [13], “Non-Toxic” in data set [18] and 85.9 ×10³ CFU in [3]. Besides, the “diameter of the inhibition zone (DIZ)” value in data set [5] is 15 mm; in data set [6], 0 mm; in data set [15], 0 mm; in data set [7], 19 mm; in [8], 0 mm; in data set [9] it was 25 mm. For the same molecule, the MIC in data set [1] was found to be 1.6 µg/mL (≈ 5.03 µM). Also, the Activity_index in data set [2] came out at 1.62; in data set [4] it was 2.7. For the same molecule, in data set [19], the LD50 at 336 h stood at 900 mg/kg. In addition, the LD16 in data set [20] came out at 287.5 mg/kg. Besides, in data set [20], the LD84 was found to be 1037.5 mg/kg. Moreover, in [20], the LD100 is 1100 mg/kg.
Take `Cc1cnc(C)n1C1CCCN(C(=O)c2ccc([N+](=O)[O-])o2)C1` (configuration not stated): the MIC in [1] is 100 µg/mL (≈ 314 µM).
For `Cc1cnc(Cc2ccccc2)n1CCNC(=O)c1ccc([N+](=O)[O-])o1`, in data set [1], inhibition of growth (MIC) required 50 µg/mL (≈ 141 µM).

The values are drawn from ChEMBL document CHEMBL4261586, “Conjugation of a 5-nitrofuran-2-oyl moiety to aminoalkylimidazoles produces non-toxic nitrofurans that are efficacious in vitro and in vivo against multidrug-resistant Mycobacterium tuberculosis” (Eur J Med Chem, 2018).
